The results in this text go back to ChEMBL document CHEMBL4396922, “Identification of new aryl hydrocarbon receptor (AhR) antagonists using a zebrafish model” (Bioorg Med Chem, 2019).

Series [1] deals with T1, Aryl hydrocarbon receptor (Danio rerio, UniProt Q9YGV3).
T1 sequence (Q9YGV3 whole entry): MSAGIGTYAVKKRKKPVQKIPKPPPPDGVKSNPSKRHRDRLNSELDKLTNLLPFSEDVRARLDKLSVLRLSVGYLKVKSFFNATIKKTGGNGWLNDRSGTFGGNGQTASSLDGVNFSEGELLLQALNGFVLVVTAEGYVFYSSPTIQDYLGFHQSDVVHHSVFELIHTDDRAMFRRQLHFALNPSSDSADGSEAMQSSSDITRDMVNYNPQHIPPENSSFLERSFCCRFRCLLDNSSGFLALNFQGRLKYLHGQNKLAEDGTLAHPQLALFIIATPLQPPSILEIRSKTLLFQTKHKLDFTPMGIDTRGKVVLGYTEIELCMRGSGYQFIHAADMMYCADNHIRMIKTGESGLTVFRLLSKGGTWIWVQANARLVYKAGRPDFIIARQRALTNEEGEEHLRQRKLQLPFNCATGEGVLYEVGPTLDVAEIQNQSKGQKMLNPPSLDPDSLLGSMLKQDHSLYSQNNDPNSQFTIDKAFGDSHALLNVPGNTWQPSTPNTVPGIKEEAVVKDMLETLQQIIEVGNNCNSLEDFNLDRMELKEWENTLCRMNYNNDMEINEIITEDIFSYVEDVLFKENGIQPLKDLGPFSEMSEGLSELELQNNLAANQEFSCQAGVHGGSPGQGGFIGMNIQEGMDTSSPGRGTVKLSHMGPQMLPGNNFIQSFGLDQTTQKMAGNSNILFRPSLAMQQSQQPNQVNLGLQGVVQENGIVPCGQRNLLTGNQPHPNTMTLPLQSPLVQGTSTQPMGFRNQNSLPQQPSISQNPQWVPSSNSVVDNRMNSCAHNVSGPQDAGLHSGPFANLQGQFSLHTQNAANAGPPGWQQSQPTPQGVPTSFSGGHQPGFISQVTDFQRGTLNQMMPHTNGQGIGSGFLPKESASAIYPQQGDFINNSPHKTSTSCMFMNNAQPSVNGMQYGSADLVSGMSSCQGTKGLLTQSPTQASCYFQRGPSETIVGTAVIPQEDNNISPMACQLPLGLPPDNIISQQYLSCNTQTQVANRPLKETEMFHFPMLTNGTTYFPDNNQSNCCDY
As to the kind of experiment: Antagonist activity at aryl hydrocarbon receptor in 30 hrs post fertilized transgenic cyp1a:EGFP zebrafish embryo assessed as receptor transcriptional activity by measuring cyp1A-mediated EGFP expression at 5 uM measured after 48 hrs by fluorescence stereomicroscopic analysis. The essentials: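 Screen format: 30 hpf Tg(cyp1a:nls-egfp) embryos, three per well in 200 µL E3 medium (pH 7.2) with 10 nM TCDD. Each compound was added singly at 5 µM in DMSO. Incubation 48 h, then EGFP scored by fluorescent stereomicroscopy.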

Series [2] can be described thus: Toxicity in 30 hrs post fertilized transgenic cyp1a:EGFP zebrafish embryo. As to conditions: in vivo. Format: ADME, Danio rerio.
The species named for series [3] is Homo sapiens. As to the kind of experiment: Ex vivo expansion of human CD34-positive blood stem/progenitor cells assessed as increase in CD34+ cell population incubated for 5 weeks supplemented with fresh medium containing human recombinant thrombopoietin, stem cell factor, FLT-3 ligand and IL-3 by flow cytometry relative to control. It counts as functional. The essentials:
(§1)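 Human cord blood CD34⁺ progenitors, 5 x 10⁴ cells in DXF expansion medium with supplement and cytokine mix (TPO, SCF, flt-3 ligand, IL-3), treated with compound at seeding. Cultured 5 weeks at 37°C, 5% CO2, density kept at 5 x 10⁵–2 x 10⁶ cells/ml. Cells stained with anti-CD34-APC plus CD45RA- or Lin-FITC and counted by flow cytometry; vehicle 0.01% DMSO.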
A general note: A flow cytometer gives signals particle by particle.

For series [4], the species on record is Homo sapiens. As to the kind of experiment: Ex vivo expansion of human CD34-positive blood stem/progenitor cells assessed as CD34+ cell population incubated for 5 weeks supplemented with fresh medium containing human recombinant thrombopoietin, stem cell factor, FLT-3 ligand and IL-3 by flow cytometry. It counts as functional. The procedure, abridged: as §1

Series [5] concerns the target T1, Aryl hydrocarbon receptor. As to the kind of experiment: Antagonist activity at zebrafish AhR2 expressed in COS7 cells transfected with ARNT-1c, Cyp1a-firefly luciferase and pRL-TK Renilla luciferase plasmids assessed as inhibition of AhR transcriptional activity administered at 5 hrs post-transfection treated with TCDD at 1 hr post-compound treatment and measured for 10 sec after a 3 sec delay at 18 hrs post-TCDD challenge by dual luciferase reporter …. It counts as cell-based.

By IC50 is commonly meant the midpoint of a concentration-inhibition curve.

Each structure is given as a SMILES string. The source made the active and inactive calls. No cut-off for these calls is given here.

In the case of `COc1ccccc1C(=O)CC(=O)c1ccc(OCc2ccccc2)cc1`, the Activity entry in series [1] is listed as “Not Active”.

As for `COc1ccccc1C(=O)/C=C/c1ccc(OC(F)(F)F)cc1`, the Activity result in series [1] is reported as “Not Active”; in series [2], “Toxic”.

On to `CC(C)Oc1ccc(C(=O)CC(=O)c2ccccc2OC(F)(F)F)cc1`, for which the Activity result in series [1] is “Not Active”.

For the molecule `COc1cc(O)c(C(=O)CC(=O)c2ccc(OC(C)C)cc2)c(OC)c1`, in series [1], the Activity entry was “Not Active”.

For the molecule `CCOc1ccc(C(=O)CC(=O)c2ccccc2OC)cc1`, the outcome in series [1] was Active.

On to `O=C(CC(=O)c1ccc(OC(F)(F)F)cc1)c1ccccc1`, for which the Activity result in series [1] is recorded as “Not Active”.

Take `COc1ccccc1-c1cc(-c2ccc(OC(F)(F)F)cc2)no1`: the Activity result in series [1] is “Not Active”.

In the case of `COc1ccccc1C(=O)/C=C/c1ccc(OC(C)C)cc1`, in series [3], the fold change (FC) is > 4.

Take `COc1ccccc1C(=O)CC(=O)c1ccccc1`: the Activity result in series [1] is on record as “Not Active”.

Regarding `COc1ccccc1C(=O)CC(=O)c1ccc(OC(F)(F)F)cc1`, the result in series [4] was inactive.

Take `COc1ccccc1C(=O)CC(=O)c1ccc(OC(C)C)cc1`: the result in series [4] was inactive.

`COc1cccc(C(=O)CC(=O)c2ccc(OC(F)(F)F)cc2)c1`: the outcome in series [1] was Active.

`COc1ccccc1-c1cc(-c2ccc(OC(C)C)cc2)ncn1`: the outcome in series [1] was Active.

Regarding `COc1ccccc1C(=O)CC(=O)c1ccc(OCC(C)C)cc1`, the Activity result in series [1] is “Not Active”.

Consider `COc1ccccc1-c1cc(-c2ccc(OC(C)C)cc2)[nH]n1`, for which the figures for the Activity result in series [1] and in series [2] were “Not Active” and “Toxic”, respectively.

For `Cc1ccccc1/N=N/c1ccc(NC(=O)c2ccnn2C)c(C)c1`, the IC50 in series [5] was determined as 98.1 nM. In series [4], the result was inactive.

As for `COc1cccc(OC)c1C(=O)CC(=O)c1ccc(OC(C)C)cc1`, in series [1], the Activity entry was “Not Active”.

On to `COc1ccc(C(=O)CC(=O)c2ccc(OC(F)(F)F)cc2)cc1`, for which the Activity result in series [1] is listed as “Not Active”.

On to `CCOc1ccccc1C(=O)CC(=O)c1ccc(OC(C)C)cc1`, for which the result in series [4] was inactive.

With `COc1ccccc1C(=O)C(C)(C)C(=O)c1ccc(OC(C)C)cc1`, in series [1], the Activity entry is recorded as “Not Active”.

`COc1ccccc1-c1cc(-c2ccc(OC(F)(F)F)cc2)[nH]n1`: the Activity entry was “Not Active” in series [1] and “Toxic” in series [2].

In the case of `COc1ccccc1-c1cc(-c2ccc(OC(C)C)cc2)no1`, the outcome in series [1] was Active.

`COc1ccc(C(=O)CC(=O)c2ccccc2OC)cc1`: in series [1], the Activity entry was “Not Active”.

For the molecule `COc1ccccc1C(=O)CC(=O)c1cccc(OC(F)(F)F)c1`, the result in series [1] was Active.
